Results pooled from the literature.
Compare with care: the assays were run in different laboratories.
Target: Mitogen-activated protein kinase kinase kinase 11 (MAP3K11, Homo sapiens, UniProt Q16584)

| SMILES | test | setting | endpoint | result |
| --- | --- | --- | --- | --- |
| Cn1cc(-c2cc(F)cc(N3CCn4c(cc5c4CCCC5)C3=O)c2CO)cc(Nc2ccc(N3CCN(C4COC4)CC3)cn2)c1=O | enzyme activity, inhibitor | 0.1 µM | inhibition | 0% |
| Cc1nn(C)cc1-c1nc2c(N3CCN(Cc4ccc(Cl)cc4)CC3)c(Cl)cnc2[nH]1 | binding, competition with immobilised ligand | 1 µM | remaining binding | 9.8% |
| Cn1cncc1[C@](O)(COc1ccc(C#N)cc1-c1ccc(OC(F)(F)F)cc1)c1ccc(C#N)cc1 | cell-free assay, competition with immobilised ligand | 1 µM | remaining binding | 86% |
| Cn1cc(-c2cccc(N3CCc4c(sc5c4CC(C)(C)C5)C3=O)c2CO)cc(Nc2ccncn2)c1=O | enzyme activity, inhibitor | 1 µM | inhibition | -4% |
| Nc1ncc(-c2nc(N3CCOCC3)nc(N3CCOCC3)n2)c(C(F)F)n1 | binding, competition with immobilised ligand | 10 µM | remaining binding | 47% |
| CC(C)(C)c1cc(C=C(C#N)C#N)cc(Br)c1O | enzyme activity, inhibitor | 0.5 µM | remaining activity | 97.4% |
| COc1ncccc1-c1cnn2ccc(N3CCN(C(=O)OC(C)C)CC3)nc12 | binding, competition with immobilised ligand | 1 µM | remaining binding | 76% |
| O=c1[nH]c2ccccc2n1C1CCN(Cc2ccc(-c3[nH]c4cc5ncnc5cc4nc3-c3ccccc3)cc2)CC1 | cell-free assay | 0.5 µM | remaining signal | 94.6% |
| N#CC1(c2ccccn2)CCN(Cc2cc(C(=O)O)c(=O)n3ccccc23)CC1 | cell-free assay, competition with immobilised ligand | 1 µM | remaining binding | 100% |
